Data taken from the M2OR odorant receptor database.

Key:
Settings in all cases: stereoisomer not certain
OR10J5 (Homo sapiens) = biological target: T1, OR10J5 (Homo sapiens) (UniProt Q8NHC4)
T1 sequence (whole entry): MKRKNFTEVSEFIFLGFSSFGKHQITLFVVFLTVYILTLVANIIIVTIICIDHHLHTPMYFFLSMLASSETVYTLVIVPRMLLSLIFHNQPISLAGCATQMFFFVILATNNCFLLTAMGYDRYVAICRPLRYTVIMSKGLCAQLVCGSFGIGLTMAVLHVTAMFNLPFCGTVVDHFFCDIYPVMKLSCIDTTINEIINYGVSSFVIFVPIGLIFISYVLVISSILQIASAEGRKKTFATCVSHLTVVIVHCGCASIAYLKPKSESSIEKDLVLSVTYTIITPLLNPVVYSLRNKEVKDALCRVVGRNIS
Method in brief: (§1)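 Each entry records the cell line, G-protein, co-transfected protein and tags used. Methods varied with the source, often transient luciferase assays in mammalian cell lines. A receptor–molecule pair is called responsive (active) if the original authors judged its signal statistically different from baseline and non-responsive (inactive) otherwise.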

OR10G2 (Homo sapiens) = biological target: T2, OR10G2 (Homo sapiens) (UniProt Q8NGC3)
T2 sequence (whole entry): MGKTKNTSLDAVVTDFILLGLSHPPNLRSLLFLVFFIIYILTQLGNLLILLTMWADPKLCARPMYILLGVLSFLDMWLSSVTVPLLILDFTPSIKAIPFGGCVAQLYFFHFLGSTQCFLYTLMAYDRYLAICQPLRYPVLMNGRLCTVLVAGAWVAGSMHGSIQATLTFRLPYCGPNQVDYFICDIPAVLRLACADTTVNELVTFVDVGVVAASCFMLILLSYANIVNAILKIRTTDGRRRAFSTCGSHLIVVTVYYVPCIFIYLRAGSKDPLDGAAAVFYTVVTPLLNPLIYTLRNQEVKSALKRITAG
Method in brief: as §1

OR10G3 (Homo sapiens) = biological target: T3, OR10G3 (Homo sapiens) (UniProt Q8NGC4)
T3 sequence (whole entry): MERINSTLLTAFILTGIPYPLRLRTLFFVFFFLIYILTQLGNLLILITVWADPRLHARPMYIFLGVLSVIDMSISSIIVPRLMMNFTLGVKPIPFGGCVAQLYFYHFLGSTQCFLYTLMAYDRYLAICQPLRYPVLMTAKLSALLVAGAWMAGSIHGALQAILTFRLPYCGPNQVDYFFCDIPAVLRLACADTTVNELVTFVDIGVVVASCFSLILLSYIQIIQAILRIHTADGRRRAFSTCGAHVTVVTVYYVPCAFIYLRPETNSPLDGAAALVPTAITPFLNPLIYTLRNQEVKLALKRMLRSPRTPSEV
Method in brief: as §1

OR10G4 (Homo sapiens) = biological target: T4, OR10G4 (Homo sapiens) (UniProt Q8NGN3)
T4 sequence (whole entry): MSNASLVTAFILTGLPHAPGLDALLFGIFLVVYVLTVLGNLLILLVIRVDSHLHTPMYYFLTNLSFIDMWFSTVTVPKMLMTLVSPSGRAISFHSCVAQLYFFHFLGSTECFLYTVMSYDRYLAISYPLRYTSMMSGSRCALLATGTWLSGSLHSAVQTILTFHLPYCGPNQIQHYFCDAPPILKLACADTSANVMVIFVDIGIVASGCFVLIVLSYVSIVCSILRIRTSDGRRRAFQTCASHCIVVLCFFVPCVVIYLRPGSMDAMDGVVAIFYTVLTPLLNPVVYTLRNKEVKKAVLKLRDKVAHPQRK
Method in brief: as §1

OR10G6 (Homo sapiens) = biological target: T5, OR10G6 (Homo sapiens) (UniProt Q8NH81)
T5 sequence (whole entry): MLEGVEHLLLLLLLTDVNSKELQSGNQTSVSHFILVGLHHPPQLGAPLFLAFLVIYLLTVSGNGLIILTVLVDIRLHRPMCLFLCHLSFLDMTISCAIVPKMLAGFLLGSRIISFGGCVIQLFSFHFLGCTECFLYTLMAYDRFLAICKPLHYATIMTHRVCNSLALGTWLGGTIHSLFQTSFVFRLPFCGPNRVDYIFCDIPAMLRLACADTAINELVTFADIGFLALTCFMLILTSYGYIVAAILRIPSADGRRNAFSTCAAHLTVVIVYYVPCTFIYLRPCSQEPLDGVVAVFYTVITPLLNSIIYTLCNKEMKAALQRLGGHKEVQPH
Method in brief: as §1

OR10G7 (Homo sapiens) = biological target: T6, OR10G7 (Homo sapiens) (UniProt Q8NGN6)
T6 sequence (whole entry): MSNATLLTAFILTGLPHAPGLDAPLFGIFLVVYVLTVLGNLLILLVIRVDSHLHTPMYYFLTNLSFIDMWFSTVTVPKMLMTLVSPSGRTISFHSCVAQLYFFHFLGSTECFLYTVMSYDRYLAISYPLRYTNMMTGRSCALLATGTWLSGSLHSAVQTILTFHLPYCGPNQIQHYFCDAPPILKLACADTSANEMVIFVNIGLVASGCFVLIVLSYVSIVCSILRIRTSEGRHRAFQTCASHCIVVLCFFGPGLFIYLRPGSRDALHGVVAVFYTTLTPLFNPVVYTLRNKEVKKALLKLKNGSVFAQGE
Method in brief: as §1

OR10G8 (Homo sapiens) = biological target: T7, OR10G8 (Homo sapiens) (UniProt Q8NGN5)
T7 sequence (whole entry): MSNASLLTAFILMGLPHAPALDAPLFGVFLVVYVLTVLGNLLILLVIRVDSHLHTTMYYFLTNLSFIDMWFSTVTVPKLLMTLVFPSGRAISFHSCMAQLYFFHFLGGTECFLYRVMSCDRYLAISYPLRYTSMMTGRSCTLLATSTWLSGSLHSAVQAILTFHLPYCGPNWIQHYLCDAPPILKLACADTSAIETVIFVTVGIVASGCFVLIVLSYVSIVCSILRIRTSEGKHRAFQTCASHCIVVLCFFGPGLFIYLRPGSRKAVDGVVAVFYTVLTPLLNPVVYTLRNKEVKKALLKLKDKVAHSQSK
Method in brief: as §1

OR10G9 (Homo sapiens) = biological target: T8, OR10G9 (Homo sapiens) (UniProt Q8NGN4)
T8 sequence (whole entry): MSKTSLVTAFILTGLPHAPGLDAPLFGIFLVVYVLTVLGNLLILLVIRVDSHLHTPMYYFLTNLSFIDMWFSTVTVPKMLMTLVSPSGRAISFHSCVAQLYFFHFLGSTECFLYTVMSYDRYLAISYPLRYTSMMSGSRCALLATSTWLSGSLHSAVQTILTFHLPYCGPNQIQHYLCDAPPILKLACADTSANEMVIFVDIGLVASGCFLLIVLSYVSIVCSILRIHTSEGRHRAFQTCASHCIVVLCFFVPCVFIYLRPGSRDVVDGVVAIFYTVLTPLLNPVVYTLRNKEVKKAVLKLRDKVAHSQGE
Method in brief: as §1

OR10H1 (Homo sapiens) = biological target: T9, OR10H1 (Homo sapiens) (UniProt Q9Y4A9)
T9 sequence (whole entry): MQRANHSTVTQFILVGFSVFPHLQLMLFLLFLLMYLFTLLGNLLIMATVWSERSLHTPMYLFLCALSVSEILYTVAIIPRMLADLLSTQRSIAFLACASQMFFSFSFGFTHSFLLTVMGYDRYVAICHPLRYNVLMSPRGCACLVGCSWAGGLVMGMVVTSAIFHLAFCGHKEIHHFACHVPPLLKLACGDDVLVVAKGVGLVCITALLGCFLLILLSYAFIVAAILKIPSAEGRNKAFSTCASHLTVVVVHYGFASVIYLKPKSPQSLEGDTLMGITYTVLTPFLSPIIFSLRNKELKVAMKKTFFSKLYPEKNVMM
Method in brief: as §1

OR10H2 (Homo sapiens) = biological target: T10, OR10H2 (Homo sapiens) (UniProt O60403)
T10 sequence (whole entry): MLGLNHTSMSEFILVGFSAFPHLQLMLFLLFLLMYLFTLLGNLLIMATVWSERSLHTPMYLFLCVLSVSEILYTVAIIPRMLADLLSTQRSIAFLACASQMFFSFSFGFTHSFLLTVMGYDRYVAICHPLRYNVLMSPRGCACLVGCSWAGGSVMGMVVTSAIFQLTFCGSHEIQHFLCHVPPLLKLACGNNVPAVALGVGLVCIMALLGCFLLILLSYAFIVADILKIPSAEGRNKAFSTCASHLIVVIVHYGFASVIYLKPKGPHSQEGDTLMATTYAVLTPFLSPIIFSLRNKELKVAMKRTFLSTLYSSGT
Method in brief: as §1

OR10H3 (Homo sapiens) = biological target: T11, OR10H3 (Homo sapiens) (UniProt O60404)
T11 sequence (whole entry): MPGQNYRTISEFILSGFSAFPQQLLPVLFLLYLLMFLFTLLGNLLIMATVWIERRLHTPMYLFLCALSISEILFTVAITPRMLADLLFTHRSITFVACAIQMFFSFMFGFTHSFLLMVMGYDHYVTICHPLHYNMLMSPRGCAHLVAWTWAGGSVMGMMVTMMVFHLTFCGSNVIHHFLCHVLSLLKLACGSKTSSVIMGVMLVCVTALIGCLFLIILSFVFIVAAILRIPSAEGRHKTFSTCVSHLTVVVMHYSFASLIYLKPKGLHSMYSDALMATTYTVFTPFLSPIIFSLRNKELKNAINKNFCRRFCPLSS
Method in brief: as §1

OR10H4 (Homo sapiens) = biological target: T12, OR10H4 (Homo sapiens) (UniProt Q8NGA5)
T12 sequence (whole entry): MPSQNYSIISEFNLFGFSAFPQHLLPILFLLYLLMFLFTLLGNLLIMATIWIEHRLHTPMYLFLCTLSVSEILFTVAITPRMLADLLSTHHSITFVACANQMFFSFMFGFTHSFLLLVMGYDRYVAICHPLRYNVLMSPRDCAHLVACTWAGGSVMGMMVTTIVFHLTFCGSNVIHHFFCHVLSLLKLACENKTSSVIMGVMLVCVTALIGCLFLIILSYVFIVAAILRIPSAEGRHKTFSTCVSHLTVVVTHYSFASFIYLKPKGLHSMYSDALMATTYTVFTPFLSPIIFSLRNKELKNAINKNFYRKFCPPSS
Method in brief: as §1

OR10H5 (Homo sapiens) = biological target: T13, OR10H5 (Homo sapiens) (UniProt Q8NGA6)
T13 sequence (whole entry): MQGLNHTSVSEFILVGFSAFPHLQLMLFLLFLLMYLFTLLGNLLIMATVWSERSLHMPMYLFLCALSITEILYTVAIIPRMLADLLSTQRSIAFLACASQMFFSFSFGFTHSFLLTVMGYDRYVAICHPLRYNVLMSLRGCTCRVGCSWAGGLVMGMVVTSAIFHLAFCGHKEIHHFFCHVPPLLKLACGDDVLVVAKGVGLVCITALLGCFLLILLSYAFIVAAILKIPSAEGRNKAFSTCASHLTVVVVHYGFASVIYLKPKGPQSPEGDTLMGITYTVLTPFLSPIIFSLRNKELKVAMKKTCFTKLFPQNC
Method in brief: as §1

OR10J3 (Homo sapiens) = biological target: T14, OR10J3 (Homo sapiens) (UniProt Q5JRS4)
T14 sequence (whole entry): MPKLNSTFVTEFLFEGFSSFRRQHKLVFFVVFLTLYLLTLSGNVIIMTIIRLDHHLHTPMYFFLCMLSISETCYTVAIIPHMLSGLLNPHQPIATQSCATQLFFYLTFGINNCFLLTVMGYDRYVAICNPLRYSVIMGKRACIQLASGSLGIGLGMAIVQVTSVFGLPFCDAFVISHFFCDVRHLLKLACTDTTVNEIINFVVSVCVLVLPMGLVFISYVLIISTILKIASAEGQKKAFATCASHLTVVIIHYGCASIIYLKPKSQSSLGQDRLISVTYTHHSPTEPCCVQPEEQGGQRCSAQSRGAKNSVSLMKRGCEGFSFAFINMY
Method in brief: as §1

OR10J4 (Homo sapiens) = OR10J4 (Homo sapiens) (UniProt P0C629)
Sequence of OR10J4 (Homo sapiens) (P0C629 whole entry F198I): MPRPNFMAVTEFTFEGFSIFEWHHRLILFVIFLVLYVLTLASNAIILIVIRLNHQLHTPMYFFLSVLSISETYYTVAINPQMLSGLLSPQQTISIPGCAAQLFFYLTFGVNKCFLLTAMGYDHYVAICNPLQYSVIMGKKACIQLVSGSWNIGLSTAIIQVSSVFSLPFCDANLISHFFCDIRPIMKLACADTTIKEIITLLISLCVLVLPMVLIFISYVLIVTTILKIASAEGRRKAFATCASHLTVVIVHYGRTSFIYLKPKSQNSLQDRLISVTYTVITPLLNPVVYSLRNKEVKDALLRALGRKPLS
Method in brief: as §1

OR10K1 (Homo sapiens) = biological target: T15, OR10K1 (Homo sapiens) (UniProt Q8NGX5)
T15 sequence (whole entry): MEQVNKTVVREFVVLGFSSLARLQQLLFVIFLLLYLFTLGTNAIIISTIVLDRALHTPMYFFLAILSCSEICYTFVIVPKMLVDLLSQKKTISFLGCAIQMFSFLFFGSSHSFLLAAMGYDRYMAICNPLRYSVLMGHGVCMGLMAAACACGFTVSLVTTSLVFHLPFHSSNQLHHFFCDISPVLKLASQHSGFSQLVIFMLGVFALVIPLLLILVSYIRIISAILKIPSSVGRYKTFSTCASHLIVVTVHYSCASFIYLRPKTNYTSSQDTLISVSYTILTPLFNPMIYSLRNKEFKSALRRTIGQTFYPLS
Method in brief: as §1

OR10K2 (Homo sapiens) = biological target: T16, OR10K2 (Homo sapiens) (UniProt Q6IF99)
T16 sequence (whole entry): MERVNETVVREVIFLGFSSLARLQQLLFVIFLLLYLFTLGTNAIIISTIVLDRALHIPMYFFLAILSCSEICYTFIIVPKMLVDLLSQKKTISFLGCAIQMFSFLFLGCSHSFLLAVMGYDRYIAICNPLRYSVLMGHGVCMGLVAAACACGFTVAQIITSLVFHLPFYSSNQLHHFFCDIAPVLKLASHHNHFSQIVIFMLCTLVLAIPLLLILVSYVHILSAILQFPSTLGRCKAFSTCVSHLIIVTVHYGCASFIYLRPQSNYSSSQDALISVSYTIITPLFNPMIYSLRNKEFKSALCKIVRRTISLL
Method in brief: as §1

OR10P1 (Homo sapiens) = biological target: T17, OR10P1 (Homo sapiens) (UniProt Q8NGE3)
T17 sequence (whole entry): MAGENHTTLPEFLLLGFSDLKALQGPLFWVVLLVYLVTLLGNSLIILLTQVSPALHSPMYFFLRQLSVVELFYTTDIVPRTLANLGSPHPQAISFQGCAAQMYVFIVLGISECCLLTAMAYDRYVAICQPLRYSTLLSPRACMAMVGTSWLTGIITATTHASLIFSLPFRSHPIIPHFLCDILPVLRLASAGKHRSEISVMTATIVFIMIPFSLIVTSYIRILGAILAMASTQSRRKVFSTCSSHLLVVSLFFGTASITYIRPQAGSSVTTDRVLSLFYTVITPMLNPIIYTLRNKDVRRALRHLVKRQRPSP
Method in brief: as §1

OR10Q1 (Homo sapiens) = biological target: T18, OR10Q1 (Homo sapiens) (UniProt Q8NGQ4)
T18 sequence (whole entry): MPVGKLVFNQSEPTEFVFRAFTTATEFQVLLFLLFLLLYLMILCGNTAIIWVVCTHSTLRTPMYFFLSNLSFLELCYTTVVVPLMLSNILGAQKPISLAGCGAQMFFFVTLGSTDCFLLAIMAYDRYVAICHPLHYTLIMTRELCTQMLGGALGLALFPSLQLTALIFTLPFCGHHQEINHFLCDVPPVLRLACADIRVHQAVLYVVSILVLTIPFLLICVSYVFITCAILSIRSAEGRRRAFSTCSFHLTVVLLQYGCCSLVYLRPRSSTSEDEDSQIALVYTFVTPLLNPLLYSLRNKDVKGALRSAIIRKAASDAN
Method in brief: as §1

Measured: odorant receptor agonist call

O=c1ccc2ccccc2o1
inactive: OR10J5 (Homo sapiens)

CC(=O)c1c(C)c([N+](=O)[O-])c(C(C)(C)C)c([N+](=O)[O-])c1C
inactive: all assays above
